Bioassay records: PubChem BioAssay, Johns Hopkins Ion Channel Center
An excerpt weighted towards active compounds, which were near 2.3% of everything screened.
TRPC4 block = inhibitors of mouse TRPC4 channel; Q9QUQ5; HEK293 TRPC4beta/mu-opioid, DAMGO-evoked Fluo4 calcium flux; stronger effect = lower value; B-score at 10 µM; actives 0.39% (n = 300,000); AID 2247;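 active = B-score over 3 SD under the library average, no early fluorescence shift, positive overall ratio signal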
Target sequence (Q9QUQ5 whole entry, looked up): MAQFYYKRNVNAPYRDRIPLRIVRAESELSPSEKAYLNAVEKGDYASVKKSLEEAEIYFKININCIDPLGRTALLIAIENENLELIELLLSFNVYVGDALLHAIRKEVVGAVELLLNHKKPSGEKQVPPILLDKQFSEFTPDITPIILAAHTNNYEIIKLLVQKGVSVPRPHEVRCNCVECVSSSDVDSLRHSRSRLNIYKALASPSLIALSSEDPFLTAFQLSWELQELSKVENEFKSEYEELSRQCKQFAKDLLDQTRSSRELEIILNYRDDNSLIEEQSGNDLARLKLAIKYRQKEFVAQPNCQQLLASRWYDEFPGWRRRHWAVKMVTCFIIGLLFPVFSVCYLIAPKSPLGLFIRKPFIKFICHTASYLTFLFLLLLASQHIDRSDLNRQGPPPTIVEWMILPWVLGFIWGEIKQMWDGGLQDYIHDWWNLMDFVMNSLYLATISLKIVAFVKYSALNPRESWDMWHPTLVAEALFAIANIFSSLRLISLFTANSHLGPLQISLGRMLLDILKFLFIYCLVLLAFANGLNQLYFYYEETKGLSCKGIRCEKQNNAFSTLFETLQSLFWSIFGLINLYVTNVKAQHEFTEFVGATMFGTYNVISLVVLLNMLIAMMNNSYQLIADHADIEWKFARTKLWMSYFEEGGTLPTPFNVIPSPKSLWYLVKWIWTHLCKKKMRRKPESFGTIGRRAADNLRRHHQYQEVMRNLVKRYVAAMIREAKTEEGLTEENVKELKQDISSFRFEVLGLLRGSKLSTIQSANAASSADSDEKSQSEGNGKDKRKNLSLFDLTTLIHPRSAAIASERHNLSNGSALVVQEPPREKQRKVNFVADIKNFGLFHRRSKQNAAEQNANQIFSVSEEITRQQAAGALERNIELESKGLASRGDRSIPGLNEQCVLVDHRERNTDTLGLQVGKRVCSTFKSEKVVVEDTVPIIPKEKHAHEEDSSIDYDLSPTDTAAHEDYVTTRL
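Test system – stable TRPC4beta/mu-opioid receptor HEK293 cells · Probe or stimulus – DAMGO, a submaximal dose followed by a maximal one · Dosing – one concentration per compound · Signal – Fluo4 calcium fluorescence by kinetic imaging, 5 s 1 Hz baseline · Evaluation – per-well B score of integrated baseline-normalized Fluo4 ratio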
TRPC4 agonist = opens the mouse TRPC4 cation channel | B-score at 10 µM | HEK293 TRPC4beta/mu-opioid, Fluo4 calcium fluorescence; stronger effect = higher value | Q9QUQ5 | actives 0.49% (n = 310,000);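 active = B-score above 5 SD of library B-scores, and initial fluorescence ratio not above library mean plus 5 SD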;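 note: positive B-score marks a calcium rise read as TRPC4 activation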
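Technique: kinetic Fluo4 calcium fluorescence; Test system: TRPC4beta and mu-opioid receptor HEK293 stable cells; Measure: B-scored integrated calcium fluorescence ratio; Benchmarks: low control buffer alone, high control maximal DAMGO; Schedule: 45 min room-temperature Fluo4 loading, 110 s read.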
TRPC6 inh = mouse TRPC6 channel inhibition; Q61143; HEK293-TRPC6, membrane potential dye, ACh-evoked depolarization; stronger effect = lower value; B-score at 10 µM; actives 1.1% (n = 310,000); AID 2553;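 active = B-score under library mean minus 3 SD, initial fluorescence not abnormally high, positive integrated signal ratio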;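 note: B-score derived from integrated fluorescence ratio over the kinetic read; more negative B-score means stronger inhibition of depolarization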
TRPC4 PAM = TRPC4 (mouse) allosteric potentiation; Q9QUQ5; HEK293 TRPC4beta/mu-opioid, DAMGO EC20, Fluo-4 Ca2+ flux; stronger effect = higher value; B-score at 10 µM; actives 0.42% (n = 310,000); AID 2227;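 active = B-score of calcium response area above 5 SD of library B-scores, with initial fluorescence ratio within 5 SD of library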
TRPC6 activator = mouse TRPC6 channel activation. Q61143. HEK293-TRPC6 membrane potential dye fluorescence; stronger effect = higher value. B-score at 10 µM. actives 0.13% (n = 310,000);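 active = B-score of the integrated fluorescence ratio above library mean plus 3 SD, and starting fluorescence ratio within library mean plus 5 SD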;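 note: higher score means more depolarization so channel activation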
HEK293 TRPC6 ctr = counter-screen for TRPC6 modulators: effect in parental HEK293 cells; shares compounds with TRPC6 inh; membrane potential dye fluorescence; membrane potential signal change, % at 10 µM; actives 51% (n = 2,400);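 active = membrane potential signal moves up or down beyond 5 SD from buffer-only wells, on both duplicate plates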
HEK293 MPD ctr 2 = second check of TRPC6 modulator effects in parental HEK293 cells | AID 488926 | inhibition, % at 10 µM | membrane potential dye fluorescence; after compound, maximal acetylcholine stimulation | actives 14% (n = 2,400) | shares compounds with TRPC6 inh;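 active = membrane potential signal drops by more than 5 SD from the mean control signal, in both duplicate plates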
TRPC4/MOR mod = mouse TRPC4 off-target activity of TRPC6 modulators | shares compounds with TRPC6 inh | HEK293 TRPC4/mu-opioid, membrane potential fluorescence | percent change from control (negative = decrease, positive = increase), % at 10 µM | actives 69% (n = 2,400) | AID 488927;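 active = membrane potential signal moved up or down beyond 5 SD of buffer control wells, in both duplicate plates, actives on both sides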
TRPC4 ctr inh 2 = second check of whether TRPC6 modulators also affect mouse TRPC4; HEK293 TRPC4/mu-opioid, membrane potential dye fluorescence; stimulated with maximal-effect DAMGO; AID 488928; shares compounds with TRPC6 inh; inhibition, % at 10 µM; actives 55% (n = 2,400);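 active = drop in membrane potential signal beyond 5 SD of the control wells in both duplicate plates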;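 note: TRPC4 counter screen for TRPC6 hits run under conditions tuned for TRPC6 not TRPC4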
TRPC6 inh conf = confirmation of mouse TRPC6 inhibitors; shares compounds with TRPC6 inh; HEK293-TRPC6, membrane potential dye, ACh-evoked depolarization; inhibition, % at 10 µM; actives 43% (n = 3,300);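 active = fluorescence ratio falls more than 5 SD below the full-stimulation control mean, in both duplicate runs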;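 note: integrated fluorescence ratio of peak minus minimum over baseline after agonist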
TRPC6 act conf = confirmation of mouse TRPC6 activators | shares compounds with TRPC6 inh | HEK293-TRPC6 membrane potential dye fluorescence, FDSS | activation, % at 10 µM | actives 11% (n = 2,800) | AID 488961;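 active = ratio signal rise beyond 5 SD above unstimulated control wells' mean, seen in both duplicate runs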
Hits are given with their value.

How did Cc1cc(NCCCN2CCOCC2)n2nc(C)c(-c3ccccc3)c2n1 do in these assays?
TRPC4 block: inactive; TRPC4 agonist: inactive; TRPC6 inh: -6.1; TRPC4 PAM: inactive; TRPC6 activator: inactive; HEK293 TRPC6 ctr: -171%; HEK293 MPD ctr 2: inactive; TRPC4/MOR mod: -31%; TRPC4 ctr inh 2: 38%; TRPC6 inh conf: inactive; TRPC6 act conf: inactive

What do the screens show for `O=C1COc2ccc(C(=O)COC(=O)CCSc3ccc(Cl)cc3)cc2N1`?
TRPC4 block: inactive; TRPC4 agonist: inactive; TRPC6 inh: inactive; TRPC4 PAM: inactive; TRPC6 activator: inactive

How did CN(C)S(=O)(=O)c1ccc(Cl)c(NC(=O)CN2CCCC2)c1 do in these assays?
TRPC4 block: inactive; TRPC4 agonist: inactive; TRPC6 inh: inactive; TRPC4 PAM: inactive; TRPC6 activator: inactive

How did Cc1c(CN(C)C)c2c(n1Cc1ccccc1)C(=O)c1ccccc1-2 do in these assays?
TRPC4 block: -6; TRPC4 agonist: inactive; TRPC6 inh: -7; TRPC4 PAM: inactive; TRPC6 activator: inactive; HEK293 TRPC6 ctr: -173.5%; HEK293 MPD ctr 2: inactive; TRPC4/MOR mod: -33.0%; TRPC4 ctr inh 2: 78.5%; TRPC6 inh conf: 44.0%; TRPC6 act conf: inactive

How did C/C(CC(=O)NCc1ccco1)=N\NC(=O)c1ccc(Cl)cc1Cl do in these assays?
TRPC4 block: inactive; TRPC4 agonist: inactive; TRPC6 inh: inactive; TRPC4 PAM: inactive; TRPC6 activator: inactive

What do the screens show for `CC(C)Oc1cccc(C(=O)C2CCCN(Cc3cccn3-c3ccccn3)C2)c1` (centres undefined)?
TRPC4 block: inactive; TRPC4 agonist: inactive; TRPC6 inh: inactive; TRPC4 PAM: inactive; TRPC6 activator: inactive

What do the screens show for `Cc1c(C)n(C)c2ccc(C(=O)NCCCN3CCN(c4ccccc4F)CC3)cc12`?
TRPC4 block: inactive; TRPC4 agonist: inactive; TRPC6 inh: -7.3; TRPC4 PAM: inactive; TRPC6 activator: inactive; HEK293 TRPC6 ctr: inactive; HEK293 MPD ctr 2: inactive; TRPC4/MOR mod: inactive; TRPC4 ctr inh 2: 67%; TRPC6 inh conf: 42%; TRPC6 act conf: inactive

What do the screens show for `CCOCCCn1c(=N)c(C(=O)NCc2ccc3c(c2)OCO3)cc2c(=O)n3cccc(C)c3nc21`?
TRPC4 block: inactive; TRPC4 agonist: inactive; TRPC6 inh: -5.11; TRPC4 PAM: inactive; TRPC6 activator: inactive; HEK293 TRPC6 ctr: inactive; HEK293 MPD ctr 2: inactive; TRPC4/MOR mod: -12.0%; TRPC4 ctr inh 2: 35.5%; TRPC6 inh conf: inactive; TRPC6 act conf: inactive

Results for CCCCOc1ccccc1NC(=O)CSc1nnnn1C(C)(C)C ?
TRPC4 block: inactive; TRPC4 agonist: inactive; TRPC6 inh: inactive; TRPC4 PAM: inactive; TRPC6 activator: 12.4; HEK293 TRPC6 ctr: 187.0%; HEK293 MPD ctr 2: inactive; TRPC4/MOR mod: 38.5%; TRPC4 ctr inh 2: inactive; TRPC6 act conf: 114.0%
